Laboratory results as given in PubChem BioAssay AID588829 (Broad Institute, 2011).
pIC50: −log10 of the molar value. Active and inactive are the calls of the source.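 How the source made its calls: active means compounds lowering the cell energy light signal whose fitted half-effect dose is at most twice the top tested dose; inconclusive means flat curve with a 30 to 70% drop, or poor fit; inactive means the rest.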

System: not listed separately
Experiment: viability loss of SR-BI-expressing CHO line – cell-based, CellTiter-Glo luminescence, 24 h, dry powder, set 2, cytotoxicity control for SR-BI HDL uptake inhibitor project, dose response (AID 588829)
Conditions: ldlA[mSR-BI] CHO cells viability, CellTiter-Glo ATP luminescence, 24 h; at 30 µM (top of the series)
Summary of the method: (§1)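 Test system: ldlA cells expressing mouse scavenger receptor SR-BI. Dosing: compound series of 8 concentrations, delivered by pin transfer. Detection: CellTiter-Glo luminescence reporting cellular ATP. Medium: Ham's F12, 10% FCS. Schedule: 24 h at 37 °C exposure, 10 min detection incubation. Evaluation: cell viability, IC50 from fitted dose-response curve.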
With `C[C@@H]1CN([C@@H](C)CO)C(=O)Cc2cc(NC(=O)Nc3ccc(C(F)(F)F)cc3)ccc2O[C@@H]1CN(C)S(=O)(=O)c1ccc(Cl)cc1` the activity change, negative = toxicity was -71.3% (inactive).

Same assay, conditions: ldlA[mSR-BI] CHO cells viability, CellTiter-Glo ATP luminescence, 24 h; at 35 µM (top of the series)
With `CC1CCC/C=C/C2CC(O)CC2C(O)/C=C\C(=O)O1` (stereo unspecified) the activity change, negative = toxicity was -13.3% (inactive). In the case of `CC(C)(Sc1cc(C(C)(C)C)c(O)c(C(C)(C)C)c1)Sc1cc(C(C)(C)C)c(O)c(C(C)(C)C)c1`, the activity change, negative = toxicity was 14.8% (inactive). For `COc1ccc(-c2cc(CC(=O)N(C3CCCCC3)C(C)C(=O)NC3CCCC3)no2)cc1OC` (stereo unspecified), the activity change, negative = toxicity was 13.9% (inactive). For `C[C@@H]1CN([C@H](C)CO)C(=O)c2cc(NC(=O)Cc3cn(C)c4ccccc34)ccc2O[C@H]1CN(C)S(=O)(=O)c1ccc(Cl)cc1`, the activity change, negative = toxicity was 3.86% (inactive). With `Cc1ccc2oc(-c3cccc(NC(=O)c4cc(-n5cnnc5)ccc4Cl)c3)nc2c1` the activity change, negative = toxicity was -6.36% (inactive). For `CCNC(=O)N1CCc2cc(-c3csc(NC(=O)c4cc(OC)cc(OC)c4)n3)ccc21`, the activity change, negative = toxicity was 9.7% (inactive). In the case of `COCC(=O)N1CCc2cc(-c3csc(NC(=O)c4cc(OC)cc(OC)c4)n3)ccc21`, the activity change, negative = toxicity was 10.9% (inactive). In the case of `C[C@H](C(=O)NC1CCCC1)N(C(=O)Cn1nnc(-c2ccc3c(c2)OCO3)n1)C1CCCCC1`, the activity change, negative = toxicity was 11.2% (inactive). For `COc1cc(OC)cc(C(=O)Nc2nc(-c3ccc4c(c3)CCN4C(=O)OC(C)(C)C)cs2)c1`, the activity change, negative = toxicity was 12.9% (inactive). With `CC(=O)N1CCc2cc(-c3nc(NC(=O)c4cccc(OC(F)(F)F)c4)sc3C)ccc21` the activity change, negative = toxicity was -14.1% (inactive). In the case of `COc1c(NC(=O)C(=O)c2ccc(OCCN3CCOCC3)c3ccccc23)cc(C(C)(C)C)cc1NS(C)(=O)=O`, the activity change, negative = toxicity was -4.11% (inactive). With `COc1cc(OC)cc(C(=O)Nc2nc(-c3ccc4c(c3)CCN4C(=O)CN(C)C)cs2)c1` the activity change, negative = toxicity was 8.9% (inactive). In the case of `CCC(=O)N1CC(C)(C)c2cc(-c3csc(NC(=O)c4cc(OC)cc(OC)c4)n3)ccc21`, the activity change, negative = toxicity was 1.55% (inactive). For `CCC(=O)N1CCc2cc(-c3csc(NC(=O)c4cccc(OC)c4)n3)ccc21`, the activity change, negative = toxicity was 2.38% (inactive).

System: ldlA[mSR-BI] CHO cells viability, CellTiter-Glo ATP luminescence, 24 h
Experiment: as above
Conditions: not given
Summary of the method: as §1
Work on `CCCCCCC1CCC/C1=N\NC(N)=S` (stereo unspecified) yielded a pIC50 of 5.04.
